Source: PubChem BioAssay
Rpn11 block – Rpn11 (PSMD14) deubiquitinase inhibitors, primary screen, biochemical, fluorescence polarization, uHTS; inhibition, % at 20 µM; hit rate 0.59% among 360,000; 26S proteasome non-ATPase regulatory subunit 14 (Homo sapiens), O00487; AID 588493, 2011; human 26S proteasome, Ub4-pepOG fluorescence polarization; 20S core pre-blocked with epoxomicin;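 active = inhibition at 20 µM, scaled to each plate's controls, above about 33%, limit read from the data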
CSN deneddyl inh – inhibitors of CSN-mediated cullin deneddylation, primary screen, biochemical, fluorescence polarization, uHTS | inhibition, % at 12.5 µM | hit rate 0.38% among 360,000 | COP9 signalosome complex subunit 5 (Homo sapiens), Q92905 | Purified CSN, SCF-Nedd8-OG deneddylation;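 active = pattern-corrected inhibition above about 35%, with an unprinted fluorescence ratio check between 0.5 and 1.5, limit read from the data, passing the limit was not always enough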;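 also: 0% = enzyme with substrate and 100% = substrate without enzyme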
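Assay system: purified human Csn5 enzyme expressed in HEK293T cells; Input: 0.24 nM Csn5 enzyme, final concentration; Reagent: 10 nM SCFSkp2-Nedd8OG; Compound dosing: 12.5 µM single point; Times: reaction 90 min, room temperature; Technique: fluorescence polarization readout.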
TPT1 inh – Candida albicans TPT1 enzyme inhibitors, primary screen, biochemical, fluorescence polarization; inhibition, % at 5 µM; recombinant caTPT1, FP RNA substrate dephosphorylation; hit rate 0.81% among 300,000; tRNA 2'-phosphotransferase TPT1 (Candida albicans SC5314);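 active = inhibition above the mean of all tested compounds plus 3 SD, set per screening campaign, cut at about 24% in these data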;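 also: plate controls were DMSO alone for no effect and ferristatin control at 100 nM for full effect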
HNF4A DNA FP – change in binding of human HNF4A to DNA, primary screen, biochemical, fluorescence polarization, FITC-DNA; 1 h; activity change, % at 10 µM; hit rate 0.3% among 360,000; AID 1224865, 2016; in the data active = activity change above about 30%, passing the limit was not always enough
IDE act – human IDE activators in live cells, primary screen, fluorescence polarization, HEK cells, FAbeta-B substrate | Insulin-degrading enzyme (Homo sapiens), P14735 | FAbeta-B cleavage; 0% vehicle, 100% cell-free pure enzyme wells | activation, % at 5.96 µM | hit rate 0.073% among 340,000;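 active = activation above the mean of all tested compounds plus 3 SD, set per screening campaign, cut at about 17% in these data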
IDE cell inh – human IDE inhibitors in live cells, primary screen, fluorescence polarization, HEK cells, FAbetaB substrate; Insulin-degrading enzyme (Homo sapiens), P14735; FAbetaB cleavage; inhibition, % at 5.59 µM; hit rate 0.41% among 320,000; AID 434962, 2010;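 active = percent inhibition above the average of all tested compounds plus 3 SD, set per screening campaign, cut at about 16% in these data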;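 also: IDE supplied by intact live HEK cells; FP after avidin binding of uncleaved biotin substrate so inhibition keeps polarization high; 0% = DMSO wells and 100% = 60 µM reference IDE inhibitor Ii1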
Numbers without * were called inactive; · = not tested or not shown. A selection: hits, their analogues and other compounds. The true share with any hit is near 1.7%.

SMILES	Rpn11 block	CSN deneddyl inh	TPT1 inh	HNF4A DNA FP	IDE act	IDE cell inh
COc1cc(C(=O)NCCSc2ccc(Br)cc2)cc(OC)c1OC	-8	70*	0	1	-10	3
O=C(O)c1ccccc1Nc1ccc([N+](=O)[O-])cc1	8	-1	-10	-4	28*	-14
COc1ccc(/C=C2\SC(=S)N(CC3CCCO3)C2=O)cc1 (stereo not given)	-3	4	0	-1	2	-2
O=C(COc1ccc(-n2cnnn2)cc1)Nc1ccc(F)c(F)c1	-4	5	·	1	1	8
CC(C)N1C(=O)S/C(=C/c2ccc3c(c2)n(C)c(=O)n3C)C1=O	10	2	-5	4	4	-2
C=CC(=O)Nc1cccc(Oc2ccnc3[nH]ccc23)c1	95*	122*	·	174	4	·
Cc1ccc(CSc2nc3ccccc3c(=O)n2C)cc1	2	2	3	1	4	-3
COc1cc(/C=N/NS(=O)(=O)c2ccc(C)c([N+](=O)[O-])c2)cc([N+](=O)[O-])c1O	9	-1	-6	-4	2	4
Cc1ccnc(N/C=C(/NC(=O)c2ccccc2)C(=O)N/N=C\c2ccc(Cl)cc2)n1	6	2	1	-5	-29	32*
Cc1ccc(CNC(=O)c2nnn(CC(=O)Nc3cccc(C)c3C)c2N)cc1	16	36*	-1	-3	3	-6
COc1ccc(-c2csc3nc[nH]c(=O)c23)cc1OC	-7	-2	-2	-1	2	-6
Cc1ccc2[nH]c3c(N4CCc5ccccc5C4)ncnc3c2c1	8	4	2	7	-17	62*
Cc1cc2cc(C(c3nnnn3C(C)(C)C)N(Cc3ccco3)CC3CCCO3)c(=O)[nH]c2cc1C (stereo not given)	17	7	2	43*	3	4
O=C1c2cccc3c([N+](=O)[O-])ccc(c23)C(=O)N1c1ccccn1	-35	-8	8	-25	-8	2
Cc1ccc(C(=O)NCC(=O)N(C)CC(=O)Nc2ccccc2Br)s1	-1	-1	·	4	0	3
O=C(Cn1sc2ccccc2c1=O)Nc1ccc(Cl)cc1	-6	4	·	2	·	·
CCOc1ccc(/C=C2/C(=O)N(c3ccc(OC)cc3)C(=S)N2CC(=O)OC)cc1OCC	·	72	20	47*	5	3
CCOc1ncccc1C(=O)OCC(=O)NCc1ccccc1	-6	-1	·	1	4	-5
Cc1ccc(NC(=O)c2ccc(Cl)c(N3C(=O)CCC3=O)c2)cc1	-4	-1	1	55*	4	6
CC(=O)C1=C(C)N=c2s/c(=C/c3ccc4c(c3)OCO4)c(=O)n2C1c1ccc(N(C)C)cc1 (stereo not given)	·	42*	·	78*	4	·
COc1ccc(/C=N\NC(=O)c2ccc([N+](=O)[O-])c(C)c2)cc1COc1ccccc1C(N)=O	21	35*	-5	11	5	7
O=C(COC(=O)c1ccc([N+](=O)[O-])s1)Nc1ncc(C(F)(F)F)cc1Cl	25	38*	10	13	5	0
COc1ccccc1Cc1c(-c2cccc(Cl)c2)nc2ccc(Cl)cn12	27	1	·	14	·	·
CCc1nc2c(OCCC3CCCCC3)cccn2c1N(C)C(=O)c1ccccc1F	2	1	·	2	·	·
O=C(OCC(=O)N1CCN(C(=O)c2ccco2)CC1)c1ccc(S(=O)(=O)N2CCCCC2)cc1	-3	-1	0	50*	1	5
CCOC(=O)/C(C#N)=N\Nc1cc(Cl)ccc1OC	10	24	7	75*	3	4
